# APJ antagonist = blocks the human apelin receptor APJ | CHO-K1 APJ beta-arrestin complementation, luminescence | actives 0.32% (n = 330,000) | AID 2521 | inhibition, % at 20 µM | P35414;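 active = inhibition above about 40% at 20 µM, limit read from the data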;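 note: cells challenged with 10 nM apelin-13 agonist together with compound; plate controls were apelin-13 plus DMSO wells for no effect and DMSO wells lacking apelin-13 for full effect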
# APJ ag = agonists of human APJ apelin receptor | P35414 | CHO-K1 APJ PathHunter beta-arrestin, luminescence; 0% DMSO wells, 100% apelin | activation, % at 20 µM | actives 0.11% (n = 330,000);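 active = activation more than six SD over the plate average, tested at 20 µM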;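 note: 0% = DMSO alone and 100% = apelin-13 at 10 nM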
#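 system = engineered CHO-K1 APJ arrestin reporter cells | input = 1000 cells per well | timing = overnight seeding, 90 min compound at 25 °C, 1 h detection | measured by = enzyme-fragment complementation luminescence | read-out = beta-arrestin recruitment to APJ as agonist activity, luminescent signal | control set = negative DMSO alone, positive Apelin-13 at 10 nM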
# CCR6 antagonist = antagonists of human CCR6 receptor | P51684 | inhibition, % at 20 µM | actives 0.49% (n = 340,000) | CHO-K1 CCR6 PathHunter beta-arrestin, luminescence, CCL20-stimulated;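 active = compounds whose inhibition of the agonist-driven luminescence signal at 20 µM reaches about 50%, limit read from the data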;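 note: cells stimulated with CCL20 at 14 nM final; plate controls were DMSO with CCL20 for no effect and DMSO without agonist for full effect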
# EBI2 antag = EBI2 (human) antagonism. P32249. EBI2 beta-arrestin recruitment, luminescence, 7a,25-OHC stimulated. inhibition, % at 5 µM. actives 0.81% (n = 360,000); in the data active = inhibition above about 38%;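 note: enzyme fragment complementation signal reports receptor beta-arrestin coupling in cells; 0% = agonist plus DMSO wells and 100% = wells without agonist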
# Target sequence (P32249 whole entry, looked up, the tested form may be a part): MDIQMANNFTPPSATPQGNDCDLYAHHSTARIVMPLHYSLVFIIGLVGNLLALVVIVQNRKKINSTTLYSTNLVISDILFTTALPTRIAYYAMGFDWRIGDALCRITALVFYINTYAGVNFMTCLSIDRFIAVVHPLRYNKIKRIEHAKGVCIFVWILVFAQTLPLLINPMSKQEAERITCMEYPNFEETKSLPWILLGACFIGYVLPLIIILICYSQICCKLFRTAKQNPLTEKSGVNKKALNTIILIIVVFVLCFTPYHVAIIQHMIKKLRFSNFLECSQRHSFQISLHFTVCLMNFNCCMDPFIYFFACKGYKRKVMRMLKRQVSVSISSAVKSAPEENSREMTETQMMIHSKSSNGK
# CXCR6 inh = CXCR6 (human) receptor inhibition; O00574; CHO-K1 PathHunter CXCR6 beta-arrestin, luminescence; inhibition, % at 20 µM; actives 0.36% (n = 360,000); AID 602244; in the data active = inhibition above about 34%, passing the limit was not always enough;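 note: antagonist mode with CXCL16 agonist at 10 nM final; 0% = 10 nM CXCL16 with DMSO and 100% = unstimulated wells without agonist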
# Target sequence (O00574 whole entry, looked up): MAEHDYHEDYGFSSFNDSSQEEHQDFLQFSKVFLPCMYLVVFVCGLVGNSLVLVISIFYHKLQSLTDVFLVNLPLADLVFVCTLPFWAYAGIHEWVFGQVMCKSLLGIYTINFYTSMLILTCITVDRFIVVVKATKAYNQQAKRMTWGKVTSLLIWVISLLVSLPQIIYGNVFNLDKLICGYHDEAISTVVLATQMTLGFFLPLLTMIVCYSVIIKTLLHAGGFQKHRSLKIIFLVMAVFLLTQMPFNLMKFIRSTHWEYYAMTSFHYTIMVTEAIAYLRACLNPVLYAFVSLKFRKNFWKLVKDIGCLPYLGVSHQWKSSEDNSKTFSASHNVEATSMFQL
# EBI2 antag conf = EBI2 (human) antagonism, single concentration confirmation; actives 29% (n = 2,400); inhibition, % at 5 µM; AID 651997; shares compounds with EBI2 antag; EBI2 beta-arrestin luminescence, 7a,25-OHC antagonism;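 active = inhibition of at least 50%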
# EBI2 agonist = activates EBI2, counter-screen for EBI2 antagonists; shares compounds with EBI2 antag; activation, % at 5 µM; 2,400 tested, under 10 active; EBI2-expressing cells, agonist mode, luminescence, 60 min; 0% vehicle, 100% 7α,25-dihydroxycholesterol control;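 active = activation of at least 50%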
# bGal cs = beta-galactosidase inhibition counter-screen; shares compounds with EBI2 antag; purified beta-galactosidase, luminescent Galacton Star, 15 min; inhibition, % at 5 µM; actives 1% (n = 2,400);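 active = replicate-average signal at least 3 plate SD below neutral wells, shown as high inhibition, flagging enzyme-inhibiting false positives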;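 note: 0% = DMSO wells with enzyme and 100% = wells lacking enzyme; higher means stronger loss of beta-gal luminescence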
# Starred values were filed as active, the others as inactive; x = not tested or not shown. A selection: hits, their analogues and other compounds. The true share with any hit is near 1.5%.
SMILES,APJ antagonist,APJ ag,CCR6 antagonist,EBI2 antag,CXCR6 inh,EBI2 antag conf,EBI2 agonist,bGal cs
O=C(CN(c1ccccc1)S(=O)(=O)c1ccccc1)NCCSc1nc2ccccc2s1,23.6,-0.6,-2.4,59.0*,7.9,53.2*,0.9,-2.9
COc1ccc(CN(C)C(=O)CCN=C2NS(=O)(=O)c3ccccc32)c(OC)c1,-7.1,-2.2,7.5,-5.2,-3.9,x,x,x
Cc1ccccc1NS(=O)(=O)c1cccc(-c2nnc(-c3ccccc3)o2)c1,3.4,-3.6,10.8,4.6,10.0,x,x,x
COc1ccc(OCCNC(=O)c2ccc3nc(C)c(N(C)Cc4ccc(NC(C)=O)cc4)n3c2)cc1,x,x,x,55.1*,-2.3,16.3,-2.1,-8.8
N/C(=N\OS(=O)(=O)c1ccc2ccccc2c1)c1cccnc1,6.1,-2.7,-16.3,-9.0,-2.0,x,x,x
Cc1ccc(CN2C(=O)C(C)Oc3ccc(C)cc32)cc1 (centres undefined),x,x,x,-2.2,1.2,x,x,x
Cc1ccc(C(=O)N2CCN(Cc3ccc4c(c3)OCO4)CC2)cc1C,2.0,0.4,14.1,3.0,-7.5,x,x,x
C=CCC(C(=O)OC)(C(=O)OC)c1ccc(C(F)(F)F)cc1[N+](=O)[O-],-14.2,-5.4,2.8,-2.2,3.7,x,x,x
Cc1cc(C)cc(N(CC(=O)NC2CCCC2)S(=O)(=O)c2c(C)[nH]c(=O)[nH]c2=O)c1,6.8,-4.6,6.2,-3.4,3.9,x,x,x
O=[N+]([O-])c1cc([N+](=O)[O-])c2nonc2c1Nc1ccccc1O,2.3,-2.5,36.4,12.9,14.2,x,x,x
COc1ccc2c(c1)oc1c(SCc3nc4ccccc4[nH]3)nc(C)nc12,-5.9,-0.7,8.4,77.7*,8.8,50.8*,-0.4,-4.9
CCOc1ccc(NC(=S)Nc2ccc(OCc3ccccc3)cc2)cc1,7.6,4.9,13.7,58.1*,-3.9,35.9,0.2,-13.0
O=C(CCN1CCN(C(c2ccccc2)c2ccccc2)CC1)N/N=C/c1ccc(O)cc1,-4.8,0.3,28.2,32.0,1.9,x,x,x
CC(Oc1ccc2oc3ccccc3c2c1)C(=O)NC12CC3CC(CC(C3)C1)C2 (centres undefined),3.5,-3.9,13.0,53.7*,-0.6,13.0,-1.5,-16.0
CCOC(=O)C1CCN(CC(=O)Nc2cc(C)nn2-c2nc3ccccc3s2)CC1,8.1,-3.1,4.0,54.8*,11.8,21.8,0.8,-9.3
C=CCNC(=S)N/N=C/c1cn(-c2ccccc2)nc1-c1ccc(OC)cc1,-16.6,2.3,-17.7,44.7*,10.2,35.2,0.8,6.7
Cc1ccccc1Oc1ncnc2oc(-c3ccccc3)cc12,9.8,-3.8,2.4,65.5*,-11.6,37.8,-1.8,-9.0
CCOC(=O)c1cnn(-c2nc(-c3ccc(F)cc3)cs2)c1C(F)(F)F,-5.9,-1.8,7.0,52.6*,-12.2,55.9*,0.8,6.5
OCc1cccc(-c2cnc3c(Nc4cccc(OC(F)(F)C(F)F)c4)nccn23)c1,x,x,x,51.3*,-19.5,50.9*,-1.4,-16.0
Nc1ccc(C(=O)N2CCN(S(=O)(=O)c3ccc(Br)cc3)CC2)cc1[N+](=O)[O-],11.0,0.6,1.4,-3.1,1.5,x,x,x
O=C(COc1ccc(Cl)cc1)c1ccc(O)cc1O,7.0,-4.4,13.2,44.3*,-5.3,4.6,0.6,1.6
CCC(C)[C@H](NC(=O)c1cc2cc(Cl)ccc2n1C)C(=O)N1CCC(C(=O)O)CC1 (some centres undefined),2.8,-1.4,4.0,-8.5,-2.1,x,x,x
O=C1CC2(CCN(C(=O)COc3ccccc3)CC2)Oc2ccccc21,8.2,-0.1,3.4,45.6*,-1.8,19.8,1.5,3.7
CCC1(c2ccccc2)NC(=O)N(CC(=O)NC2CCCC2)C1=O (centres undefined),16.9,-2.7,12.7,-1.9,0.8,x,x,x
C=CCN1C(=O)c2ccc(C(=O)N(CC)CC(=O)Nc3cc(Cl)ccc3C)cc2C1=O,-32.3,3.2,2.6,-9.0,6.8,x,x,x
SMILES,APJ antagonist,APJ ag,CCR6 antagonist,EBI2 antag,CXCR6 inh,EBI2 antag conf,EBI2 agonist,bGal cs
Cc1ccc(Cn2cc(CN3CC(N(C)C)CS3(=O)=O)nn2)cc1 (centres undefined),x,x,x,-10.5,-7.3,x,x,x
O=C(NCc1ccccc1)c1ccc(C2SCC(=O)N2Cc2ccccc2)cc1 (centres undefined),8.2,-2.0,11.3,41.3*,9.0,36.2,-1.5,-9.4
Cc1c(C(=O)N2CCN(C(c3ccccc3)c3ccccc3)CC2)oc2ccccc12,8.7,-3.9,17.8,87.3*,-1.4,40.3,-0.7,-5.0
Cc1nc(SC(C)C(=O)c2c(N)n(C)c(=O)n(C)c2=O)c2c(C)c(C)sc2n1 (centres undefined),5.8,-1.8,0.3,46.7*,5.4,51.2*,-1.0,6.9
COc1cc(C2OC(=O)C3C(c4ccc(OC(C)=O)c(OC)c4)OC(=O)C23)ccc1OC(C)=O (centres undefined),-5.7,-2.7,5.0,61.9*,6.3,-2.8,-0.7,-9.6
Cc1cc(Br)c2c(c1)/C(=C/C(=O)c1cccs1)C(=O)N2,-51.5,1.9,1.7,33.7,-1.5,x,x,x
CC1CCN(C(=O)CSc2nnc(Cc3cccn3C)n2CCc2ccccc2)CC1,15.0,-4.6,-2.9,47.0*,2.6,-2.9,1.9,9.4
CN(C(=O)c1cccc(Nc2ccc(-c3ccc4c(c3)OCCO4)nn2)c1)C1CCCCC1,-17.3,4.3,-0.1,41.9*,-0.6,26.1,1.8,12.4
COc1cccc(-c2csc(N3CCN(C(=O)Nc4ccc(Cl)cc4)CC3)n2)c1,-2.0,-1.4,-11.7,41.7*,-17.9,21.7,-0.7,2.0
C=CCn1c(SCCN)nnc1-c1cccc(S(=O)(=O)N2CCOCC2)c1,x,x,0.7,-7.1,-0.8,x,x,x
c1ccc(COc2cccc(-c3cc4nc(NCCc5ccncc5)ccn4n3)c2)cc1,x,x,x,46.6*,-6.5,31.1,-0.9,-11.9
COc1ccc(N(Cc2cc3cccc(C)c3[nH]c2=O)C(=O)C2CCCO2)cc1 (centres undefined),1.6,-3.8,0.2,-1.0,-1.9,x,x,x
CC1CCN(CC(=O)Nc2ccc(S(=O)(=O)NC3CC3)cc2)CC1,-3.5,-4.2,-0.6,1.7,-2.9,x,x,x
N#Cc1cccnc1Oc1ccccc1,-2.5,-1.1,-7.8,-11.4,6.2,x,x,x
COC(=O)C1CCN(c2nc3ccccc3nc2C(C#N)C(=O)NCCc2ccccc2)CC1 (centres undefined),17.6,-4.6,26.2,67.0*,9.7,13.7,-1.7,-10.8
CCOCCCNc1ncnc2c1nc1n2CCCC1,-20.5,-2.8,-2.0,-6.0,6.6,x,x,x

# Screening data as filed in PubChem BioAssay.
